Most compounds without a hit are left out; they make up all but 1.8% or so of the library.
CAL PDZ FP-1 – blocks peptide binding to the human CAL PDZ domain; purified CAL PDZ, TMR-peptide fluorescence polarization, 1 h; inhibition, % at 24.9 µM; 300,000 compounds, 0.92% hits; Q9HD26;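 active = mean inhibition of at least 30% with at least half of replicates also reaching 30%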
Tn6 DDE FP – disrupts Tn6 cyclic peptide binding to fibrin D-Dimer-E complex | 370,000 compounds, 0.21% hits | inhibition, % at 8.3 µM | Fibrin DD(E) TRITC-Tn6 fluorescence polarization displacement | P02675;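 active = inhibition above a per-campaign cutoff: mean of compounds within control limits plus 3 SD, cut at about 15% in these data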
Target sequence (P02675 whole entry, looked up): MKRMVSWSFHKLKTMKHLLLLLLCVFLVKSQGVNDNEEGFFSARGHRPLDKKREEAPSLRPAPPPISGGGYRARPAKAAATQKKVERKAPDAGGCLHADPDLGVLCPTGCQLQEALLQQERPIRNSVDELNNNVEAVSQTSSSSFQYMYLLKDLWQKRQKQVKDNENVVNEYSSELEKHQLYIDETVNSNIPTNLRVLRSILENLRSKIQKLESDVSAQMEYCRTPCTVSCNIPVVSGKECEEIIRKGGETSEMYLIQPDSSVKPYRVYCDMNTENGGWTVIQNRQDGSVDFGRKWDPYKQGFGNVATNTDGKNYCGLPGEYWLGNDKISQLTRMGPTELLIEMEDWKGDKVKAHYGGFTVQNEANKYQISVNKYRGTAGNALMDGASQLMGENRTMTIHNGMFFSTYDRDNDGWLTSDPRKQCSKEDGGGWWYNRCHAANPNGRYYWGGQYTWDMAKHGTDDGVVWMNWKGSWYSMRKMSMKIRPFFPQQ
ARNT TACC3 PPI – ARNT/TACC3 interaction disruption; Q9Y6A5; AlphaScreen His-ARNT PAS-B/GST-TACC3 binding, luminescence; TACC3 fragment carries E629A point mutation; inhibition, % at 9.99 µM; 390,000 compounds, 0.66% hits; AID 623870;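 active = mean inhibition of replicates at least 50% and at least half of replicates each reaching 50%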
CAL PDZ FP-2 – blocks peptide binding to human CAL PDZ domain; 330,000 compounds, 0.02% hits; AID 504414; Q9HD26; inhibition, % at 20 µM; purified CAL PDZ, TMR-peptide fluorescence polarization, 1 h;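 active = highest replicate inhibition of at least 40%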
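Material – purified CerCALP PDZ construct · Detection – FP readout, S and P plane fluorescence · Measure – percent inhibition from loss of millipolarization · Controls – unlabelled peptide for full inhibition, DMSO wells as neutral · Probe or stimulus – TMR-labelled reporter peptide T*-PRC34 bound in PDZ groove · Times – 1 h at RT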
DDE Tn7 FP inh – DD(E)-Tn7 binding inhibition, primary FP screen | FP displacement of FITC-Tn7 peptide from fibrin DD(E); 0% = median of compound wells per plate | inhibition, % at 8.3 µM | 370,000 compounds, 0.13% hits | AID 720508;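 active = inhibition above the mean of compounds falling within the control limits plus 3 SD of them, cut at about 14% in these data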
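Assay system: Human clot-derived fibrin DD(E) complex | Buffer or medium: Tris/NaCl/CaCl2 buffer, pH 7.8 | Repeats: One replicate per compound | Benchmarks: Aha-Tn7 high control | Measure: % inhibition scaled between sample-field median and high-control FP | Schedule: 10 min plus 3 h, room temperature | Signal: Fluorescence polarization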
GRK2 inh – inhibitors of human GRK2 displacing RNA aptamer; bead flow cytometry, FAM-aptamer displacement from GRK2; inhibition of aptamer binding, % at 10 µM; 330,000 compounds, 0.59% hits; AID 488847;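 active = inhibition of aptamer binding above 40%, roughly 3 SD of noise, on plates passing a quality check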;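 note: median bead fluorescence of bound FAM aptamer so fluorescent compounds give negative values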
GRK2 CP1 – confirmation of human GRK2 inhibitors displacing RNA aptamer; bead-bound GRK2, FAM-aptamer displacement, flow cytometry; AID 504451; aptamer displacement, % at 10 µM; shares compounds with GRK2 inh; 2,000 compounds, 4% hits;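 active = aptamer displacement above 40%, near three times the noise of non-fluorescent compounds, on plates passing quality checks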;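 note: negative values mostly reflect intrinsic compound fluorescence rather than true enhancement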
Aptamer quench 1 – quenches fluorescent RNA aptamer, GRK2 hit artifact; fluorescence change (kMESF span), kMESF (no concentration beside the values); 110 tested, under 10 active; shares compounds with GRK2 inh; Fluorescent RNA aptamer beads, quenching, flow cytometry; hits give high values;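 active = compounds whose bead fluorescence drops by more than 37 kMESF across the dose range, marking them as dye quenchers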
Aptamer quench SP – aptamer fluorescence quenching in GRK2 counter-screen. Carboxyfluorescein RNA aptamer on beads, flow cytometry quenching; hits give low values. 2,000 tested, under 10 active. fluorescence response (% of DMSO), % at 10 µM. AID 504580. shares compounds with GRK2 inh;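 active = compounds that quench the bead-bound fluorescent RNA probe, cutting fluorescence to under half of the solvent control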;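 note: counterscreen run without GRK2 so only probe quenching by compound is measured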
GRK2 CP2 – confirmation of human GRK2 inhibitors binding RNA aptamer site; shares compounds with GRK2 inh; 360 tested, under 10 active; bead-bound GRK2, FAM-aptamer displacement, flow cytometry; inhibition of aptamer binding, % at 10 µM; AID 504782;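 active = inhibition of aptamer binding above 40%, about triple the noise seen with nonglowing compounds, on plates passing quality control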;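 note: negative values mostly come from compounds that fluoresce themselves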
FAM quench CP2 – counter-screen for GRK2 binding hits: quenchers of fluorescent RNA aptamer; AID 588494; shares compounds with GRK2 inh; fluorescence response vs DMSO, % at 10 µM; carboxyfluorescein RNA aptamer beads, flow cytometry quenching; hits give low values; 360 tested, under 10 active;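 active = response vs DMSO under 50%, meaning signal dropped by over half, treated as fluorescence quencher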;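 note: labelled aptamer on streptavidin beads without GRK2 as a quench counter-screen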
Numbers stand for hits; n = inactive; x = not tested or not shown.

SMILES	CAL PDZ FP-1	Tn6 DDE FP	ARNT TACC3 PPI	CAL PDZ FP-2	DDE Tn7 FP inh	GRK2 inh	GRK2 CP1	Aptamer quench SP	others
CCc1ccc(NC(=O)C(C)OC(=O)c2cc(=O)[nH]c3ccc(S(=O)(=O)Nc4ccc(F)cc4)cc23)cc1 (stereo not drawn)	n	n	n	n	n	n	x	x
O=C(OCCOc1ccccc1)c1n[nH]c2ccccc12	n	n	n	n	n	78.0	n	n
CCOC(=O)COc1ccc2c(=O)c(-c3ccccc3)coc2c1	x	n	n	n	n	n	x	x
CCN(CC)CCn1c(OC)cc(=O)[nH]c1=O	n	n	n	n	n	69	n	n
COc1cccc(CN(C)C(=O)CSCC(=O)Nc2cccc(C)c2)c1OC	x	n	n	n	n	n	x	x
O=C(CCC1CCCN(C(=O)CCN2CCCCC2=O)C1)NCc1ccccc1F (stereo not drawn)	n	n	n	n	n	n	n	n
CC(C)N1CC(=O)N2CSCC2C1=O (stereo not drawn)	x	n	x	x	n	x	x	x
O=C(N/N=C/c1ccc(O)cc1)c1[nH]c2ccc(Br)cc2c1-c1ccccc1	n	n	n	n	n	51	n	n
C[C@@H]1CN([C@@H](C)CO)C(=O)Cc2cc(NC(=O)C3CC3)ccc2O[C@@H]1CN(C)CC1CC1	x	x	n	x	x	x	x	x
COCC(=O)Nc1ccc2c(c1)C(=O)N(C)C[C@H](OC)[C@@H](C)CN(CC1CCCCC1)[C@H](C)CO2	x	x	n	x	x	x	x	x
N#C/C(=C\c1ccc(O)c(O)c1)C(=O)N1CCCC1	x	n	n	n	n	n	x	x
COc1ccc(-c2cc(C(=O)Nc3cc(OC)cc(C(=O)Nc4cccc(C(F)(F)F)c4)c3)[nH]n2)cc1	n	n	n	n	n	n	n	n
N#Cc1ccccc1N1CCN(S(=O)(=O)c2ccc3c(c2)CCC(=O)N3)CC1	x	n	x	x	n	x	x	x
O=C1CCCC2=C1C(c1ccncc1)c1c(nc(SCc3ccccc3)[nH]c1=O)N2 (stereo not drawn)	n	n	n	n	n	n	x	x
C[C@@H]1CN([C@@H](C)CO)C(=O)c2cc(NC(=O)CCC(F)(F)F)ccc2O[C@@H]1CN(C)C(=O)Nc1ccc(F)cc1	x	x	n	x	x	x	x	x
Cc1oc(/C=N/NC(=O)CC2(C)OCCO2)cc1Br	n	n	n	n	n	n	n	n
O=C1c2ccccc2C(=O)c2c(NCc3cccnc3)cccc21	n	n	n	n	n	n	x	x
CO[C@@H]1CN(C)C(=O)c2cc(NS(=O)(=O)c3cccc(F)c3)ccc2OC[C@@H](C)NC[C@H]1C	x	x	n	x	x	x	x	x
NC(=O)C1CCN(C(=O)COc2ccc3ccccc3c2Br)CC1	x	n	n	n	n	n	x	x
COc1ccc(N=Cc2nc(-c3ccccc3)oc2OC(C)=O)cc1	n	n	n	n	n	73.0	n	n
CCC(=O)c1ccc(OCC(O)CN2CCc3ccccc3C2)cc1 (stereo not drawn)	n	n	n	n	n	54	n	n
CCOc1cc(S(=O)(=O)N2CCN=C2Cc2ccccc2)ccc1F	n	n	n	n	n	44	x	x	GRK2 CP2=n;FAM quench CP2=n
COC(=O)C1=C(C)NC(C)=C(C(=O)OC)C1C(=O)OCC(=O)Nc1ccc(C(C)=O)cc1	n	n	n	n	n	75	n	n
C=C(C)C(=O)Nc1cccc(C2=NOC3(C2)C[C@@H](C(N)=O)N(C(=O)CC(c2ccccc2)c2ccccc2)C3)c1 (stereo partly drawn)	n	n	n	n	n	88.0	80.2	n	Aptamer quench 1=n
C=CCOc1ccc(C2C(C(=O)c3ccco3)=C(O)C(=O)N2c2nnc(C)s2)cc1 (stereo not drawn)	n	n	n	n	n	73.0	n	n
SMILES	CAL PDZ FP-1	Tn6 DDE FP	ARNT TACC3 PPI	CAL PDZ FP-2	DDE Tn7 FP inh	GRK2 inh	GRK2 CP1	Aptamer quench SP	others
C[C@@H]1CN([C@@H](C)CO)C(=O)c2cc(NS(=O)(=O)c3cccs3)ccc2O[C@@H](C)CCCCO[C@@H]1CN(C)C(=O)Nc1cccc2ccccc12	x	x	n	x	x	x	x	x
O=C1O[C@@H](c2ccccc2)[C@@H](c2ccccc2)N2[C@@H](c3ccc(O)cc3)[C@]3(C(=O)Nc4ccc(C#CC5(O)CCCCCC5)cc43)[C@@H](C(=O)NC[C@H](O)c3ccccc3)[C@H]12	x	x	n	x	x	x	x	x
O=C1CC(=O)N(Cc2ccco2)C(=S)N1	n	x	n	n	x	68.0	n	n
O=C(C[C@H]1CC[C@@H](NS(=O)(=O)c2cccc(F)c2)[C@H](CO)O1)N1CCCCC1	x	x	n	x	x	x	x	x
CCN(CC)CCNC(=O)c1ccc(NC(=O)Nc2cccc3ccccc23)cc1	n	n	x	n	n	n	x	x
NC(=O)c1ccsc1NC(=O)COC(=O)COc1ccccc1F	n	n	n	n	n	n	x	x
OC1(c2cccc(C(F)(F)F)c2)CCN(Cc2nnnn2Cc2ccccc2)CC1	n	n	n	n	n	93.0	n	n
CO[C@H]1CC[C@H]2CCN(C)C(=O)[C@@H](C)[C@H](OC)CN(C)C(=O)c3cc(C#N)ccc3OC[C@H]1O2	x	x	n	x	x	x	x	x
COc1ccc(-c2csc(Nc3ccc(S(N)(=O)=O)cc3)n2)cc1	n	n	n	n	n	44.0	x	x	GRK2 CP2=n;FAM quench CP2=n
O=C(Nc1ccccc1N1CCCCC1)c1ccco1	n	n	n	x	n	49	n	n
COc1ccc(C(C(=O)NC2CCCC2)N(C(=O)c2snc(-c3ccc(F)cc3)c2N)c2ccc(F)cc2)cc1 (stereo not drawn)	x	n	n	n	n	72	n	n
C[C@@H]1CCCCO[C@H](CN(C)C(=O)Cc2ccccc2)[C@@H](C)CN([C@@H](C)CO)C(=O)c2cc(NC(=O)c3ccncc3)ccc2O1	x	x	n	x	x	x	x	x
Cc1ccc(S(=O)(=O)N(C)CC(=O)O/N=C(\N)c2ccccn2)cc1	x	n	n	n	n	100.0	n	n
C[C@@H]1CN([C@H](C)CO)C(=O)c2cc(NS(C)(=O)=O)ccc2O[C@H]1CN(C)S(=O)(=O)c1ccc(Cl)cc1	x	x	n	x	x	x	x	x
Cc1ccc(S(=O)(=O)Cc2ccc(C(=O)O)o2)cc1	n	n	n	n	n	67	64	n	Aptamer quench 1=n
CCCNS(=O)(=O)c1ccc(CCC(=O)N2CCOCC2)cc1	n	n	n	n	n	61	n	n
CC(C)(C)/C=N/NC(=O)CNC(=O)c1ccc2c(c1)OCCO2	n	n	n	n	n	n	x	x
